Consider 16 compounds from ChEMBL document CHEMBL3085772, “Synthesis, biological evaluation and molecular modeling study of 5-trifluoromethyl-Δ²-pyrazoline and isomeric 5/3-trifluoromethylpyrazole derivatives as anti-inflammatory agents” (2013).

Holding throughout (assay type): functional
Common to all, as to set-up: scale not given: the % may be the effect or the level left

The subject of experiment [1] is Rattus norvegicus. Description: Antiinflammatory activity in Wistar albino rat assessed as reduction in carrageenan-induced paw edema at 50 mg/kg, po administered 30 mins prior to carrageenan challenge measured after 4 hrs by plethysmometer. A digest of the protocol:
(§1)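 Rats housed under standard light and temperature with free food and water; food withdrawn 12 h before and during testing; six rats per group, control given tween 80. Oral dosing 30 min before subplantar injection of 0.1 mL 1% w/v carrageenan in normal saline into left hind paw. Paw volume read by plethysmometer at baseline and 1, 2, 3, 4 h; %AI = (Vc−Vt)/Vc×100.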

Experiment [2] has as its system Rattus norvegicus. Description: Antiinflammatory activity in Wistar albino rat assessed as reduction in carrageenan-induced paw edema at 50 mg/kg, po administered 30 mins prior to carrageenan challenge measured after 3 hrs by plethysmometer. A digest of the protocol: as §1
(In the carrageenan paw model, swelling and tenderness develop within hours.)

For experiment [3], the system named is Rattus norvegicus. Put plainly: Antiinflammatory activity in Wistar albino rat assessed as reduction in carrageenan-induced paw edema at 50 mg/kg, po administered 30 mins prior to carrageenan challenge measured after 2 hrs by plethysmometer. The gist of the method:
as §1

In experiment [4] the test system is Rattus norvegicus. Description: Antiinflammatory activity in Wistar albino rat assessed as reduction in carrageenan-induced paw edema at 50 mg/kg, po administered 30 mins prior to carrageenan challenge measured after 1 hr by plethysmometer. A digest of the protocol: as §1
For experiment [5], the system named is Rattus norvegicus. Description: Antiinflammatory activity in Wistar albino rat assessed as reduction in carrageenan-induced paw edema at 10 mg/kg, po administered 30 mins prior to carrageenan challenge measured after 1 hr by plethysmometer. The gist of the method: as §1
Experiment [6] concerns Rattus norvegicus. Description: Antiinflammatory activity in Wistar albino rat assessed as reduction in carrageenan-induced paw edema at 10 mg/kg, po administered 30 mins prior to carrageenan challenge measured after 3 hrs by plethysmometer. A digest of the protocol:
as §1

Experiment [7] relates to Rattus norvegicus. Description: Antiinflammatory activity in Wistar albino rat assessed as reduction in carrageenan-induced paw edema at 10 mg/kg, po administered 30 mins prior to carrageenan challenge measured after 2 hrs by plethysmometer. A digest of the protocol:
as §1

For experiment [8], the system named is Rattus norvegicus. Description: Antiinflammatory activity in Wistar albino rat assessed as reduction in carrageenan-induced paw edema at 10 mg/kg, po administered 30 mins prior to carrageenan challenge measured after 4 hrs by plethysmometer. The gist of the method:
as §1

For the compound `Cc1cc(C)nc(N2N=C(c3ccccc3)C[C@@]2(O)C(F)(F)F)n1`, the Activity in the experiment with Rattus norvegicus [1] was found to be 45%; in the experiment on Rattus norvegicus [2], 50%; in the experiment with Rattus norvegicus [3], 47%; with Rattus norvegicus [4] it was 44%.

On to `Cc1ccc(C2=NN(c3nc(C)cc(C)n3)[C@](O)(C(F)(F)F)C2)cc1`, for which the Activity with Rattus norvegicus [1] is reported as 50%; with Rattus norvegicus [2], 54%; with Rattus norvegicus [3], 35%; in the experiment with Rattus norvegicus [4], 32%.

`COc1ccc(-c2cc(C(F)(F)F)nn2-c2nc(C)cc(C)n2)cc1`: the Activity in the experiment with Rattus norvegicus [1] is reported as 61%; in the experiment on Rattus norvegicus [2] it was 72%; in the experiment with Rattus norvegicus [3], 59%; in the experiment on Rattus norvegicus [4] it was 56%.

Consider `Cc1cc(C)nc(-n2nc(-c3ccc(F)cc3)cc2C(F)(F)F)n1`, for which the Activity with Rattus norvegicus [1] stood at 49%; in the experiment with Rattus norvegicus [2], 55%; with Rattus norvegicus [3] it was 38%; in the experiment with Rattus norvegicus [4], 26%.

In the case of `Cc1cc(C)nc(N2N=C(c3ccc(F)cc3)C[C@@]2(O)C(F)(F)F)n1`, the Activity with Rattus norvegicus [1] was 38%; with Rattus norvegicus [2] it was 54%; in the experiment on Rattus norvegicus [3], 51%; in the experiment on Rattus norvegicus [4] it was 49%.

Regarding `Cc1cc(C)nc(N2N=C(c3ccc(Cl)cc3)C[C@@]2(O)C(F)(F)F)n1`, the Activity is reported as 45% in the experiment on Rattus norvegicus [1], 59% in the experiment with Rattus norvegicus [2], 50% in the experiment on Rattus norvegicus [3] and 5.7% in the experiment on Rattus norvegicus [4].

For `Cc1cc(C)nc(-n2nc(C(F)(F)F)cc2-c2ccc(F)cc2)n1`, the Activity stood at 58% in the experiment with Rattus norvegicus [1], 67% with Rattus norvegicus [2], 59% in the experiment on Rattus norvegicus [3] and 29% with Rattus norvegicus [4].

As to `Cc1cc(C)nc(-n2nc(-c3cccs3)cc2C(F)(F)F)n1`, the Activity in the experiment on Rattus norvegicus [1] amounted to 37%; in the experiment on Rattus norvegicus [2], 47%; in the experiment with Rattus norvegicus [3], 18%; in the experiment on Rattus norvegicus [4], 8.6%.

Consider `Cc1cc(C)nc(-n2nc(C(F)(F)F)cc2-c2ccc(Cl)cc2)n1`, for which the Activity in the experiment with Rattus norvegicus [1] is 63%; with Rattus norvegicus [2], 76%; in the experiment on Rattus norvegicus [3], 64%; in the experiment on Rattus norvegicus [4] it was 55%.

Regarding `Cc1cc(C)nc(-n2nc(-c3ccc(Cl)cc3)cc2C(F)(F)F)n1`, the Activity is on record as 53% in the experiment on Rattus norvegicus [1], 58% in the experiment with Rattus norvegicus [2], 54% in the experiment on Rattus norvegicus [3] and 35% in the experiment with Rattus norvegicus [4].

On to `Cc1cc(C)nc(-n2nc(C(F)(F)F)cc2-c2ccccc2)n1`, for which the Activity stood at 51% with Rattus norvegicus [1], 62% in the experiment with Rattus norvegicus [2], 43% in the experiment on Rattus norvegicus [3] and 33% in the experiment on Rattus norvegicus [4].

On to `Cc1cc(C)nc(-n2nc(-c3ccccc3)cc2C(F)(F)F)n1`, for which the Activity was 56% in the experiment with Rattus norvegicus [1], 59% in the experiment on Rattus norvegicus [2], 20% with Rattus norvegicus [3] and 4.3% in the experiment on Rattus norvegicus [4].

`Cc1cc(C)nc(N2N=C(C(F)(F)F)C[C@@]2(O)C(F)(F)F)n1`: the Activity is 23% with Rattus norvegicus [1], 49% with Rattus norvegicus [2], 44% in the experiment with Rattus norvegicus [3] and 42% in the experiment on Rattus norvegicus [4].

Turning to `Cc1cc(C)nc(-n2nc(C(F)(F)F)cc2C(F)(F)F)n1`, the Activity amounted to 44% with Rattus norvegicus [1], 57% with Rattus norvegicus [2], 46% in the experiment with Rattus norvegicus [3] and 34% with Rattus norvegicus [4].

As for `Cc1ccc(-c2cc(C(F)(F)F)nn2-c2nc(C)cc(C)n2)cc1`, the Activity is listed as 53% in the experiment with Rattus norvegicus [1], 69% in the experiment with Rattus norvegicus [2], 55% in the experiment on Rattus norvegicus [3] and 48% with Rattus norvegicus [4].

As to `COc1ccc2c(c1)c(CC(=O)O)c(C)n2C(=O)c1ccc(Cl)cc1` [INDOMETHACIN], the Activity in the experiment with Rattus norvegicus [5] is 69%; in the experiment with Rattus norvegicus [6] it was 78%; in the experiment on Rattus norvegicus [7], 75%; in the experiment with Rattus norvegicus [8] it was 74%.
